In ChEMBL document CHEMBL4680093 (J Med Chem, 2016):

Tests used:
[1] = Toxicity in female dog during 4-week repeated once daily oral-dose toxicity study; set-up: species or system Canis lupus familiaris; conditions: in vivo, time 4 weeks
How it was run: (§1)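 Dogs of both sexes were dosed orally once daily for 4 weeks at 25, 100 and 400 mg/kg. Toxicity was assessed and the NOAEL determined.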

[2] = molecular target: T1, 11-beta-hydroxysteroid dehydrogenase type 2 (Homo sapiens) (UniProt P80365); assay: Inhibition of human 11beta-HSD2 expressed in microsomes at 1 uM relative to control; conditions: Microsome
T1 sequence (whole entry): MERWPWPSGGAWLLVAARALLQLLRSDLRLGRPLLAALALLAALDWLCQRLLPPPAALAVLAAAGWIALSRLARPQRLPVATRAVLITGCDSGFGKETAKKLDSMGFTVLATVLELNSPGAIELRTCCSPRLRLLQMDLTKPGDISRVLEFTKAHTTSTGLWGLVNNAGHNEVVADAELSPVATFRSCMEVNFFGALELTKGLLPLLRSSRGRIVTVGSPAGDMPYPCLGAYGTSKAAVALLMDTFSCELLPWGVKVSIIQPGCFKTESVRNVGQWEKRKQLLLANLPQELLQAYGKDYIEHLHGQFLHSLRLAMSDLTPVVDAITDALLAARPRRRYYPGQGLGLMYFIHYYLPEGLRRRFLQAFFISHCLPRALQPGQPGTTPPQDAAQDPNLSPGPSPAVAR

[3] = molecular target: T2, UDP-glucuronosyltransferase 1A1 (Homo sapiens, UniProt P22309); assay: Inhibition of UGT1A1 (unknown origin); type: ADME
T2 sequence (P22309 whole entry): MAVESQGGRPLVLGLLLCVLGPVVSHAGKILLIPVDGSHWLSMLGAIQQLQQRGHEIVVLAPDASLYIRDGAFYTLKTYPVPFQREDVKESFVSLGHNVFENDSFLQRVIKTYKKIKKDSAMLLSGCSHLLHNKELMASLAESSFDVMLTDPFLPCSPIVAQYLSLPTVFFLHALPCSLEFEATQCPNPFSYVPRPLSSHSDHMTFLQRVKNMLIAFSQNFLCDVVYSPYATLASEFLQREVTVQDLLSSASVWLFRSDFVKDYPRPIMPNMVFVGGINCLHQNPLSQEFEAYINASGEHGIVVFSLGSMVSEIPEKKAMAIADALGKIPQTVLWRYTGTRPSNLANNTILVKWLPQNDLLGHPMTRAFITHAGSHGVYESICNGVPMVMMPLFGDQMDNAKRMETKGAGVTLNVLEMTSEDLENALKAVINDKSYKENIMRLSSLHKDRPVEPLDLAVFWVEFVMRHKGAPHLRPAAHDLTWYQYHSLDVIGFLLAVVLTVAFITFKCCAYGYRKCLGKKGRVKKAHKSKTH

[4] = molecular target: T1, 11-beta-hydroxysteroid dehydrogenase type 2 (Homo sapiens); assay: Inhibition of human 11beta-HSD2 expressed in microsomes at 10 uM relative to control; conditions: Microsome
[5] = Clearance in rat at 1 mg/kg, iv; type: ADME, organism-based; conditions: in vivo
[6] = Volume of distribution at steady state in rat at 1 mg/kg, iv; type: ADME, organism-based; conditions: in vivo, read-out: Vdss
How it was run: (§2)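 Single-dose PK study. The iv dose was given in 10% hydroxypropyl-β-cyclodextrin and the oral dose in 0.5% methylcellulose/1% Tween80. Mouse and rat received 1 mg/kg iv and 5 mg/kg po. Dog received 0.5 mg/kg iv and 4 mg/kg po. CL, Vss, t1/2, AUC, Cmax, tmax and F were derived.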

[7] = Drug level in mouse brain at 10 mg/kg, po measured after 2 hrs post dose; type: ADME, organism-based; conditions: in vivo
How it was run: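 C57BL/6 mice given a single oral 10 mg/kg dose in 0.5% methylcellulose plus 1% Tween80. Sacrifice at 2 h post-dose, with collection of brain, liver, adipose and plasma. Compound concentration expressed as nmol/g, along with tissue/plasma ratio.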

[8] = molecular target: T3, Nuclear receptor subfamily 1 group I member 2 (Homo sapiens, UniProt O75469); assay: Activation of PXR (unknown origin) at 10 uM relative to rifampicin; type: ADME
T3 sequence (O75469 whole entry): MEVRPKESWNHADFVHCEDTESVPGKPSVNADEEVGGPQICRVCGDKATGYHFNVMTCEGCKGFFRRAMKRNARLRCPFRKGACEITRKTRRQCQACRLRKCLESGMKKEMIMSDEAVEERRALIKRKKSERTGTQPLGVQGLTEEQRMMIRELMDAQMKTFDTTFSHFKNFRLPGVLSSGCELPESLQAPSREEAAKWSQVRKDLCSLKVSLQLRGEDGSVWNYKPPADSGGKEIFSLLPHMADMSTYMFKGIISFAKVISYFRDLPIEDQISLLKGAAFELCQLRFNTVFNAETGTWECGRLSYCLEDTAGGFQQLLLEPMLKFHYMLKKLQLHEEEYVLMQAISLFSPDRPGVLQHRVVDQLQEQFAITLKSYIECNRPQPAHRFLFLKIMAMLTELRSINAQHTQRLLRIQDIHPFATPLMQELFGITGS

[9] = In-vivo inhibition of 11beta-HSD1 activity in C57BL/6 mouse liver assessed as reduction in cortisone to-cortisol conversion at 10 mg/kg, po measured after 6 hrs by ELISA; type: functional; conditions: C57BL/6, Liver
How it was run: (§3)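 Male C57BL/6 mice dosed orally once at 3, 10 or 30 mg/kg in sterile water containing 0.5% methylcellulose and 1% Tween80, then sacrificed at 2 or 6 h. Liver and epididymal fat pads incubated ex vivo in culture medium containing cortisone. Cortisol formed was measured by ELISA and reported as % inhibition versus vehicle.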

Cytochrome P450 2C19 = Cytochrome P450 2C19 (Homo sapiens, UniProt P33261); assay: Inhibition of CYP2C19 in pooled human liver microsomes using mephenytoin as substrate in presence of NADPH incubated for 10 mins by LC-MS/MS analysis
Sequence of Cytochrome P450 2C19 (P33261 whole entry): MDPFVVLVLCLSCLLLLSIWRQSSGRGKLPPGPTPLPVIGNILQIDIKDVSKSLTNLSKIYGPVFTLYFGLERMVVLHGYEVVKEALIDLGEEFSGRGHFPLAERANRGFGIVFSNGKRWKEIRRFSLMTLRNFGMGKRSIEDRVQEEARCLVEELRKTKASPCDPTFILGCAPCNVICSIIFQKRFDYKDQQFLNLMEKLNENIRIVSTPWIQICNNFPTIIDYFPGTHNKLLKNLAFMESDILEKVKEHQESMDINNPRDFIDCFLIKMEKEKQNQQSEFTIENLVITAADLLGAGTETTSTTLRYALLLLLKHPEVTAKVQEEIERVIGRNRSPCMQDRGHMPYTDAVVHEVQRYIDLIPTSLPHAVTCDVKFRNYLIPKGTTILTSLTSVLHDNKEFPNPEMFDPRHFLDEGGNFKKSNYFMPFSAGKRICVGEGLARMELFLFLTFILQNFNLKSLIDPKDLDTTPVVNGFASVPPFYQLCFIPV

[10] = In-vivo inhibition of 11beta-HSD1 activity in C57BL/6 mouse liver assessed as reduction in cortisone to-cortisol conversion at 30 mg/kg, po measured after 6 hrs by ELISA; type: functional; conditions: C57BL/6, Liver; how it was run: as §3
[11] = Tmax in dog at 4 mg/kg, po; type: ADME, organism-based, Canis lupus familiaris; conditions: in vivo; how it was run: as §2
[12] = Toxicity in male dog during 4-week repeated once daily oral-dose toxicity study; set-up: species or system Canis lupus familiaris; conditions: in vivo, time 4 weeks; how it was run: as §1
[13] = AUC in mouse at 1 mg/kg, iv; type: ADME, organism-based; set-up: dose 1 mg/kg; conditions: in vivo
[14] = molecular target: Voltage-gated inwardly rectifying potassium channel KCNH2 (Homo sapiens, UniProt Q12809); assay: Inhibition of human ERG expressed in CHO cells by whole-cell patch clamp assay; type: cell-based
Sequence of Voltage-gated inwardly rectifying potassium channel KCNH2 (Q12809 whole entry): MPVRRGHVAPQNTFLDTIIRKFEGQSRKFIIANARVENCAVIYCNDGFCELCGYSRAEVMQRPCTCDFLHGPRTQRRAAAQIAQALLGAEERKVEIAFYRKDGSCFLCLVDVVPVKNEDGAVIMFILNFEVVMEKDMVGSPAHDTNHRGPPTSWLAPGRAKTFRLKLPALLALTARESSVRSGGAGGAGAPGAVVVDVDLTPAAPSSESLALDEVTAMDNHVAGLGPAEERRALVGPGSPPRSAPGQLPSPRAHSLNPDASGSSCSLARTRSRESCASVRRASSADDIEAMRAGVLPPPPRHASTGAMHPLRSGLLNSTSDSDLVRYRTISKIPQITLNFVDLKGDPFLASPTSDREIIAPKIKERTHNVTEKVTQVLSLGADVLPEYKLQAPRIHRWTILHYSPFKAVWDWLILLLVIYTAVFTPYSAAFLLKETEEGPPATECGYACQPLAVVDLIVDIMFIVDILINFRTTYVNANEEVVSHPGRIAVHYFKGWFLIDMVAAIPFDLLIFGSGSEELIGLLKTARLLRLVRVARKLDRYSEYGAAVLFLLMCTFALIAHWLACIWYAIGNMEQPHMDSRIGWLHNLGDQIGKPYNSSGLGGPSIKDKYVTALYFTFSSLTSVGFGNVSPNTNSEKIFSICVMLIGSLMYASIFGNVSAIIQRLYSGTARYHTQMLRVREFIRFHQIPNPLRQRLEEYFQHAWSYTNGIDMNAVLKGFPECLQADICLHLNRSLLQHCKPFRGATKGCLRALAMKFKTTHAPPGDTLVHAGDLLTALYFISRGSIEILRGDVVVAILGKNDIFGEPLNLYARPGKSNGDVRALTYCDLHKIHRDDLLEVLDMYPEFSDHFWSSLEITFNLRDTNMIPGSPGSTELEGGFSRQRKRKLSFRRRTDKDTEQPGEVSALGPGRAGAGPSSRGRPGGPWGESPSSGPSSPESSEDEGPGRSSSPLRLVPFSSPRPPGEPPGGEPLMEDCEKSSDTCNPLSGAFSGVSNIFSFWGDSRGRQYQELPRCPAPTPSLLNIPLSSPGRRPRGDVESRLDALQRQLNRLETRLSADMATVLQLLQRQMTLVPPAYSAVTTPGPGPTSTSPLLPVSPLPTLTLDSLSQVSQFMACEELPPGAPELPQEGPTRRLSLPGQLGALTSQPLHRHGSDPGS
How it was run: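 hERG channels stably expressed in CHO cells were recorded by whole-cell patch clamp, and an IC50 was estimated.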

[15] = In-vivo inhibition of 11beta-HSD1 activity in C57BL/6 mouse liver assessed as reduction in cortisone to-cortisol conversion at 30 mg/kg, po measured after 2 hrs by ELISA; type: functional; conditions: C57BL/6, Liver; how it was run: as §3
Mus musculus = assay: Improvement in lipid profile in C57BL/6-Lep^ob (ob/ob) mouse assessed as total cholesterol level at 20 mg/kg, po dosed once daily for 25 days (reference value: 286.6 +/- 6.3 mg/dl); type: functional; conditions: time 25 day
[16] = AUC in dog at 4 mg/kg, po; type: ADME, organism-based, Canis lupus familiaris; set-up: dose 4 mg/kg; conditions: in vivo
[17] = AUC in mouse at 5 mg/kg, po; type: ADME, organism-based; set-up: dose 5 mg/kg; conditions: in vivo
[18] = Toxicity in dog assessed as induction of abnormal changes in cardiovascular system up to 400 mg/kg, po; type: organism-based, Canis lupus familiaris; conditions: in vivo
How it was run: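 Dogs fitted with telemetry were given oral doses of up to 400 mg/kg. Cardiovascular and respiratory systems were monitored for abnormal changes.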

Question: With `C[C@@H]1CN(c2ccc(S(C)(=O)=O)cc2F)CCN1c1nccc(C(=O)NC2C3CC4CC2CC(O)(C4)C3)n1` (stereo not given in full) as the molecule, how does the NOAEL at 672 h [1] read?
Answer: 400 mg/kg

Question: And the inhibition [2]?
Answer: 6%

Question: And the IC50 [3]?
Answer: 5.6 µM

Question: What about the inhibition [4] of the same molecule?
Answer: 17%

Question: And the clearance [5]?
Answer: 15.5 mL/min/kg

Question: And the Vd [6]?
Answer: 2.1 L/kg

Question: What about the Drug uptake [7] of the same molecule?
Answer: 0.41 nmol/g

Question: And the Activity [8]?
Answer: 0%

Question: And the inhibition in vivo at 10 mg/kg [9]?
Answer: 87%

Question: What about the IC50 (Cytochrome P450 2C19) of the same molecule?
Answer: > 10 µM

Question: What about the inhibition in vivo at 30 mg/kg [10] of the same molecule?
Answer: 92%

Question: What about the Tmax [11] of the same molecule?
Answer: 2.1 h

Question: What about the NOAEL at 672 h [12] of the same molecule?
Answer: 400 mg/kg

Question: What about the AUC [13] of the same molecule?
Answer: 2350 ng·h/mL

Question: What about the IC50 [14] of the same molecule?
Answer: 8 µM

Question: What about the inhibition in vivo at 30 mg/kg [15] of the same molecule?
Answer: 91%

Question: And the Activity (Mus musculus)?
Answer: 230.6 mg/dL

Question: And the AUC [16]?
Answer: 11500 ng·h/mL

Question: And the AUC [17]?
Answer: 11300 ng·h/mL

Question: What about the Activity [18] of the same molecule?
Answer: Non-Toxic
